21 molecules from ChEMBL document CHEMBL3352813, “Prostaglandin Derivatives: Nonaromatic Phosphodiesterase-4 Inhibitors from the Soft Coral Sarcophyton ehrenbergi” (J Nat Prod, 2014) can be followed below.

The target in test [1] is T1, 3',5'-cyclic-AMP phosphodiesterase 4D (Homo sapiens, UniProt Q08499). Put plainly: Inhibition of human PDE4D2 catalytic domain (86 to 413 amino acids) expressed in Escherichia coli strain BL21 at 10 uM after 15 mins using [3H]-cAMP by liquid scintillation counting. Summed up: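 Single-point primary screen of percent inhibition against PDE4D2 at an initial concentration of 10 μM, using [3H]cAMP as substrate and liquid scintillation counting of radioactivity. Enzyme was produced using LB medium. Rolipram served as the reference inhibitor. The method follows the authors' earlier reports.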
T1 sequence (Q08499 whole entry, the tested form may be a part): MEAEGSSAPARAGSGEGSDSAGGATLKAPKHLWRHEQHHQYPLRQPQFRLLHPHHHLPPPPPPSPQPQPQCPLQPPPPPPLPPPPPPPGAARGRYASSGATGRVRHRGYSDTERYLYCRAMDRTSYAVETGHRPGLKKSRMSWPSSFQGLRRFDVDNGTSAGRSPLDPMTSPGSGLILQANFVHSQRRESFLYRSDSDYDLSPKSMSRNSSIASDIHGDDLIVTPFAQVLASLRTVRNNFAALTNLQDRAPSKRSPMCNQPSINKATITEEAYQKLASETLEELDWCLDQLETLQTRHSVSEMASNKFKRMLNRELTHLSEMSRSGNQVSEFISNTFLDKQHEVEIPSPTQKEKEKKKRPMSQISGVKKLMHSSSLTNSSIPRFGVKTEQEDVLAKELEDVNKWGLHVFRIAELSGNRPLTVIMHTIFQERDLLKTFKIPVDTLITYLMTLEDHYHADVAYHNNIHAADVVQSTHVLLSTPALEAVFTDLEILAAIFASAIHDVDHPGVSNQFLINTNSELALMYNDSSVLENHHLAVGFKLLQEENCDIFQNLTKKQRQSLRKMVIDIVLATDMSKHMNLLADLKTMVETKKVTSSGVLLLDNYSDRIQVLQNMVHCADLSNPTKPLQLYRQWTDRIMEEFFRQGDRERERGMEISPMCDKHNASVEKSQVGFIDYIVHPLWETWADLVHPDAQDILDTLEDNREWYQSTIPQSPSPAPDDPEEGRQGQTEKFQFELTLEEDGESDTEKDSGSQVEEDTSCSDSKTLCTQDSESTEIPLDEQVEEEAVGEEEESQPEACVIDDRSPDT

For test [2], the target named is T1, 3',5'-cyclic-AMP phosphodiesterase 4D. As to the kind of experiment: Inhibition of human PDE4D2 catalytic domain (86 to 413 amino acids) expressed in Escherichia coli strain BL21 after 15 mins using [3H]-cAMP by liquid scintillation counting. Summed up: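 IC50 determined against PDE4D2 only for compounds that gave more than 50% inhibition in the 10 μM primary screen. Substrate was [3H]cAMP and read-out was liquid scintillation counting. Enzyme was produced using LB medium. Rolipram served as the reference inhibitor. The method otherwise follows the authors' earlier reports.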

The inhibition is the drop in the measured response relative to a control, in per cent. `CCC(O)CC[C@H](O)/C=C/[C@@H]1[C@@H](C/C=C\CCCC(=O)O)[C@@H](O)C[C@H]1O` (stereo partly specified): the inhibition in test [1] was -3.93%.
As for `CCC(CC[C@H](O)/C=C/[C@@H]1[C@@H](C/C=C\CCCC(=O)O)[C@@H](O)C[C@H]1OC(C)=O)OC(C)=O` (stereo partly specified), in test [1], the inhibition was 3.12%.
Still for that read-out and setting: the figure for `CCC(=O)CC[C@H](O)/C=C/[C@@H]1[C@@H](C/C=C\CCCC(=O)OC)[C@@H](O)C[C@H]1OC(C)=O` is 21.9%.
What is called IC50 is the concentration needed to halve the response being measured. Low values mean inhibition by little substance, high ones a need for much substance. Regarding `CCCCC[C@@H](/C=C/[C@@H]1[C@@H](C/C=C\CCCC(=O)OC)[C@@H](O)C[C@H]1OC(C)=O)OC(C)=O`, the inhibition in test [1] is 71.9%. The molecule also showed an IC50 in test [2] of 5.5 µM.
With `CCC(CC[C@@H](/C=C/[C@@H]1[C@@H](C/C=C\CCCC(=O)OC)[C@@H](O)C[C@H]1OC(C)=O)OC(C)=O)OC(C)=O` (stereo partly specified), the inhibition in test [1] was determined as 38.7%.
Same read-out and setting: the figure for `CCC(CC[C@H](O)/C=C/[C@@H]1[C@@H](C/C=C\CCCC(=O)OC)[C@@H](OC(C)=O)C[C@H]1OC(C)=O)OC(C)=O` (stereo partly specified) is 11.4%.
`CCCCC[C@@H](/C=C/[C@@H]1[C@@H](CCCCCCC(=O)OC)[C@@H](O)C[C@H]1OC(C)=O)OC(C)=O`: in test [1], the inhibition stood at 41.7%.
On to `CCC(CC[C@@H](/C=C/[C@@H]1[C@@H](C/C=C\CCCC(=O)OC)[C@@H](OC(=O)[C@](OC)(c2ccccc2)C(F)(F)F)C[C@H]1OC(C)=O)OC(=O)[C@](OC)(c1ccccc1)C(F)(F)F)OC(C)=O` (stereo partly specified), for which the inhibition in test [1] was 58%. The molecule also showed an IC50 in test [2] of 3.6 µM.
The corresponding values for `CCC(=O)CC[C@@H](/C=C/[C@@H]1[C@@H](C/C=C\CCCC(=O)OC)[C@@H](OC(C)=O)C[C@H]1OC(C)=O)OC(C)=O` are 65% and 10.6 µM.
On to `CCC(=O)CC[C@H](O)/C=C/[C@@H]1[C@@H](C/C=C\CCCC(=O)O)[C@@H](O)C[C@H]1O`, for which the inhibition in test [1] turned out to be 10.1%.
`CCC(CC[C@@H](/C=C/[C@@H]1[C@@H](C/C=C\CCCC(=O)OC)[C@@H](OC(C)=O)C[C@H]1OC(C)=O)OC(=O)[C@](OC)(c1ccccc1)C(F)(F)F)OC(C)=O` (stereo partly specified): in test [1], the inhibition stood at 28.4%.
On the same count and under the same terms, as for `CCC(CC[C@H](O)/C=C/[C@@H]1[C@@H](C/C=C\CCCC(=O)OC)[C@@H](O)C[C@H]1OC(C)=O)OC(C)=O` (stereo partly specified), the figure is -6.05%.
As to `CCC(CC[C@@H](/C=C/[C@@H]1[C@@H](C/C=C\CCCC(=O)OC)[C@@H](OC(=O)[C@@](OC)(c2ccccc2)C(F)(F)F)C[C@H]1OC(C)=O)OC(=O)[C@@](OC)(c1ccccc1)C(F)(F)F)OC(C)=O` (stereo partly specified), the inhibition in test [1] came out at 51.1%. In test [2], this molecule yielded a half-maximal inhibitory concentration (IC50) of 5.9 µM.
For `CCC(=O)CC[C@@H](/C=C/[C@@H]1[C@@H](C/C=C\CCCC(=O)O)[C@@H](O)C[C@H]1OC(C)=O)OC(C)=O` the same measures were 50.4% and 16.9 µM.
In the case of `CCCCC[C@@H](/C=C/[C@@H]1[C@@H](C/C=C\CCCC(=O)OC)[C@@H](OC(C)=O)C[C@H]1OC(C)=O)OC(C)=O`, the inhibition in test [1] stood at 94.6%. For the same molecule, in test [2], the IC50 came out at 1.4 µM.
For the molecule `CCCCC[C@@H](/C=C/[C@@H]1[C@@H](/C=C/CCCCC(=O)OC)[C@@H](O)C[C@H]1OC(C)=O)OC(C)=O`, the inhibition in test [1] turned out to be 57.3%. The molecule also yielded an IC50 in test [2] of 7.2 µM.
As for `CCC(CC[C@@H](/C=C/[C@@H]1[C@@H](C/C=C\CCCC(=O)OC)[C@@H](OC(C)=O)C[C@H]1OC(C)=O)OC(C)=O)OC(C)=O` (stereo partly specified), the inhibition in test [1] came out at 66.5%. Besides, inhibition in test [2] was half-maximal at 3.7 µM (IC50).
As to `CCC(=O)CC[C@H](O)/C=C/[C@@H]1[C@@H](C/C=C\CCCC(=O)O)[C@@H](O)C[C@H]1OC(C)=O`, in test [1], the inhibition was determined as 26%.
For `CCCCC[C@@H](/C=C/[C@@H]1[C@@H](C/C=C\CCCC(=O)OC)[C@@H](OC(C)=O)C[C@H]1O)OC(C)=O`, the inhibition in test [1] amounted to 74.7%. The IC50 in test [2] was found to be 4.7 µM.
In the case of `CCC(CC[C@@H](/C=C/[C@@H]1[C@@H](C/C=C\CCCC(=O)OC)[C@@H](OC(C)=O)C[C@H]1OC(C)=O)OC(=O)[C@@](OC)(c1ccccc1)C(F)(F)F)OC(C)=O` (stereo partly specified), the inhibition in test [1] is 15.1%.
Take `CCC(=O)CC[C@@H](/C=C/[C@@H]1[C@@H](C/C=C\CCCC(=O)OC)[C@@H](O)C[C@H]1OC(C)=O)OC(C)=O`: the inhibition in test [1] stood at 57.2%. Besides, the IC50 in test [2] is 12.1 µM.
